Experimental data published in ChEMBL document CHEMBL2062399, “Design, synthesis, and structure-activity relationships of a series of 2-Ar-8-methyl-5-alkylaminoquinolines as novel CRF₁ receptor antagonists” (Bioorg Med Chem Lett, 2012).

Experiments:
[1] = molecular target: T1, Corticotropin-releasing factor receptor 1 (Homo sapiens, UniProt P34998); assay: Displacement of [125I]-CRF from human CRF1 receptor expressed in HEK293 cells after 2 hrs; assay type: cell-based
T1 sequence (P34998 whole entry): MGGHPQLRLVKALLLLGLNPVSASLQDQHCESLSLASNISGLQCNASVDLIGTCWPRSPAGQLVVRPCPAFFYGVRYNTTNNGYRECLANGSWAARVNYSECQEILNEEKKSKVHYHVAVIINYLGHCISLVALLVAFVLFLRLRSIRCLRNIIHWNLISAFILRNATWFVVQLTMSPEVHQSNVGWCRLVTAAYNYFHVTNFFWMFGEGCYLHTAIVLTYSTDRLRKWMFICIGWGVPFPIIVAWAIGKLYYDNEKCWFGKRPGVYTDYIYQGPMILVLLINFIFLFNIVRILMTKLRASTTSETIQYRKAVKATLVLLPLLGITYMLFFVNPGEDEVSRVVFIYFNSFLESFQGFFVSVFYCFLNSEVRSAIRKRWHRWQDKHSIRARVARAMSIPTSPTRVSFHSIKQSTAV
Outline: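 Scintillation proximity assay with HEK293 membranes expressing human CRF1 (5 µg/well), WGA-coated SPA beads and 0.1 nM [125I] human/rat CRF. Buffer pH 7.0 with 10 mM MgCl2, 2 mM EGTA, 1.5% BSA and protease inhibitors. Nonspecific binding with 0.4 µM unlabeled sauvagine. Incubated over 2 h at room temperature, then centrifuged and counted. Specific binding taken as % of total, IC50 from concentration-response curve.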

[2] = molecular target: T1, Corticotropin-releasing factor receptor 1; assay: Antagonist activity at human CRF1 receptor expressed in HEK293 cells assessed as inhibition of CRF-stimulated intracellular cAMP accumulation after 30 mins by enzyme immunoassay; assay type: functional, cell-based
Outline: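 HEK293 cells stably expressing human CRF1, seeded at 5×10^4 cells/well in DMEM with 0.1% FBS and 1 mM IBMX. After 30 min preincubation, compound added for 30 min at 37 °C, then 1 nM human/rat CRF for 30 min at 37 °C. Lysed cAMP measured by EIA, basal subtracted, expressed as % of total production. IC50 from concentration-response curve.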

Rattus norvegicus = assay: Inhibition of CRF-induced fecal pellet output in rat at 10 mg/kg, po administered 1 hr before CRF challenge by measuring decrease in fecal weight after 4 hrs; assay type: functional; settings: Feces
Outline: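 Rats dosed orally at 10 mg/kg 1 h before intravenous CRF (10 µg/kg). Fecal weight measured 4 h after CRF injection and compared with the vehicle + CRF group. 6–7 rats/group, mean ± S.E.M., unpaired t test.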

SMILES	IC50 [1]	IC50 [2]	inhibition in vivo at 10 mg/kg (Rattus norvegicus)
CCCN(CCC)c1ccc(CC)c2nc(-c3c(OC)cc(COC)cc3OC)c(C)cc12	115 nM	375 nM	–
COCc1cc(OC)c(-c2nc3c(C)ccc(N(CC4CCOCC4)CC4CC4)c3cc2C)c(OC)c1	286 nM	–	–
COCc1cc(OC)c(-c2nc3c(C)ccc(N(CC4CC4)C4CCOCC4)c3cc2C)c(OC)c1	246 nM	–	–
CCCN(CCC)c1ccc(C)c2nc(Oc3c(OC)cc(COC)cc3OC)c(C)cc12	> 1000 nM	–	–
CCCN(CCC)c1ccc(C)c2nc(-c3c(OC)cc(COC)cc3OC)c(C)cc12	88 nM	70 nM	64%
CCN(CC)c1ccc(C)c2nc(-c3c(OC)cc(COC)cc3OC)c(F)cc12	144 nM	131 nM	–
COCCNc1ccc(C)c2nc(-c3c(OC)cc(COC)cc3OC)c(C)cc12	> 1000 nM	–	–
CCN(CC)c1ccc(C)c2nc(-c3c(OC)cc(COC)cc3OC)ccc12	184 nM	381 nM	–

Further lines, with some results ahead:

IC50 [1]	IC50 [2]	SMILES	inhibition in vivo at 10 mg/kg (Rattus norvegicus)
> 1000 nM	–	CCC(CC)Nc1ccc(C)c2nc(-c3c(OC)cc(COC)cc3OC)c(C)cc12	–
276 nM	97 nM	CCCN(CCC)c1cccc2nc(-c3c(OC)cc(COC)cc3OC)c(C)cc12	–
212 nM	> 1000 nM	COCc1cc(OC)c(-c2nc3c(C)ccc(N(C)C)c3cc2C)c(OC)c1	–
88 nM	46 nM	COCc1cc(OC)c(-c2nc3c(C)ccc(N(CC4CC4)CC4CC4)c3cc2C)c(OC)c1	53%
81 nM	45 nM	CCN(CC)c1ccc(C)c2nc(-c3c(OC)cc(COC)cc3OC)c(Cl)cc12	–
109 nM	23 nM	CCN(CCOC)c1ccc(C)c2nc(-c3c(OC)cc(COC)cc3OC)c(C)cc12	–
79 nM	24 nM	CCN(CC)c1ccc(C)c2nc(-c3c(OC)cc(COC)cc3OC)c(C)cc12	63%
89 nM	174 nM	COCCN(C)c1ccc(C)c2nc(-c3c(OC)cc(COC)cc3OC)c(C)cc12	–
